{
  "source": "PubChem BioAssay",
  "note": "Calls of active or inactive are those of the source.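 Rule for the calls: active = GFP response above 150% of the DMSO control; inconclusive = fewer than 70 events counted in any yeast strain; inactive = the rest.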",
  "data": [
    {"test": "hit retest on RPL19A-GFP reporter strain – cell-based, S. cerevisiae, flow cytometry, cherry picks, mother/daughter gates, confirmation (AID 2270)", "conditions": "3 h, measured here: mother cell gate, at 10 µM, stronger effect = lower value, 100 = same GFP as DMSO wells", "units": {"GFP response vs DMSO": "%"}, "values": [
      {"smiles": "COc1ccc(COC(=O)c2n[nH]c3ccccc23)cc1F", "GFP response vs DMSO": 98.2},
      {"smiles": "CCCc1cc(N2CCN(c3ccccn3)CC2)n2nc(C)c(-c3ccccc3)c2n1", "GFP response vs DMSO": 104},
      {"smiles": "O=C1c2ccccc2C2=Nc3ccccc3SC(c3cccc(F)c3)C12", "note": "(stereo not given)", "GFP response vs DMSO": 102},
      {"smiles": "CCOC(=O)COc1c(Cl)cc(/C=C2\\N=C(C)OC2=O)cc1OC", "GFP response vs DMSO": 103},
      {"smiles": "Cc1nn2c(N3CCN(C(=O)c4ccco4)CC3)cc(C(C)(C)C)nc2c1-c1ccccc1", "GFP response vs DMSO": 98.9},
      {"smiles": "Cc1ccc(S(=O)(=O)N(CC(=O)NCc2ccncc2)Cc2ccccc2F)cc1", "GFP response vs DMSO": 98.5},
      {"smiles": "Cc1ccc(N2C(=O)C3C4C=CC(CNC(=S)Nc5ccc(F)cc5)(O4)C3C2=O)cc1", "note": "(stereo not given)", "GFP response vs DMSO": 97.5},
      {"smiles": "COc1ccc(CC(=O)Oc2ccccc2C)cc1", "GFP response vs DMSO": 98.3},
      {"smiles": "Cc1cc(C=C2C(=O)c3ccccc3C2=O)c(C)n1-c1cccc(C(=O)O)c1", "GFP response vs DMSO": 101},
      {"smiles": "CC(C)c1ccc2c(c1)C1(NN=C(c3ccccc3)S1)C(=O)N2", "note": "(stereo not given)", "GFP response vs DMSO": 104},
      {"smiles": "O=C(N/N=C\\c1ccc(F)cc1)c1cc(OCC(F)(F)F)ccc1OCC(F)(F)F", "GFP response vs DMSO": 99.2},
      {"smiles": "Cc1cc(NCCCN2CCOCC2)n2ncc(-c3ccccc3)c2n1", "GFP response vs DMSO": 99.6},
      {"smiles": "COc1cc(NC(C)=O)ccc1NC(=O)c1cc2ccccc2o1", "GFP response vs DMSO": 98.2},
      {"smiles": "COc1ccc(CCN2C(=O)c3cccc4cccc(c34)C2=O)cc1OC", "GFP response vs DMSO": 104},
      {"smiles": "CN(O)/C=c1/ccc2c(n1)C(=O)C=CC=2", "GFP response vs DMSO": 100},
      {"smiles": "C/C(=N\\NC(=O)c1ccc(Cl)c(Cl)c1)c1cccc(NC(=O)C(C)C)c1", "GFP response vs DMSO": 101},
      {"smiles": "Cc1ccc(-c2ccc(/C=N/NC(N)=S)o2)cc1", "GFP response vs DMSO": 98.7},
      {"smiles": "CC(C)(C)c1ccc(C(=O)N/N=C/c2cccc(Cl)c2)cc1", "GFP response vs DMSO": 95.4},
      {"smiles": "Cc1ccc(S(=O)(=O)Nc2cc(Cl)c(O)c3ncccc23)cc1", "GFP response vs DMSO": 97.1},
      {"smiles": "CC1CCc2c(C(=O)NCc3cccnc3)csc2C1", "note": "(stereo not given)", "GFP response vs DMSO": 92.7},
      {"smiles": "CCNc1nc(-c2ccc(Cl)cc2)cs1", "GFP response vs DMSO": 101},
      {"smiles": "O=C(CSc1nc2ccsc2c(=O)n1CC1CCC(C(=O)O)CC1)c1ccc(F)cc1", "note": "(stereo not given)", "GFP response vs DMSO": 103},
      {"smiles": "CC(=O)Oc1ccc(N2C(=O)C3C4C=CC(CO)(O4)C3C2=O)cc1", "note": "(stereo not given)", "GFP response vs DMSO": 97.8},
      {"smiles": "Oc1c(C(Nc2cccc(C(F)(F)F)c2)c2ccncc2)ccc2cccnc12", "note": "(stereo not given)", "GFP response vs DMSO": 102},
      {"smiles": "COc1cc(C2CC(c3cccnc3)=NN2c2ccc(F)cc2)cc(OC)c1OC", "note": "(stereo not given)", "GFP response vs DMSO": 95.2},
      {"smiles": "COc1ccc(C(=O)C2CCCN(C(=O)c3cccs3)C2)cc1F", "note": "(stereo not given)", "GFP response vs DMSO": 101},
      {"smiles": "COC(=O)c1ccc(Cn2cc(/C=C\\[N+](=O)[O-])c3ccccc32)o1", "GFP response vs DMSO": 102},
      {"smiles": "CC(C)(C)NC(=O)CN(C(=O)CCC(=O)Nc1nccs1)c1ccc(F)cc1", "GFP response vs DMSO": 101},
      {"smiles": "COc1ccccc1CNC(=O)CS(=O)Cc1nc(-c2ccc(OC)c(OC)c2)oc1C", "note": "(stereo not given)", "GFP response vs DMSO": 98},
      {"smiles": "O=C(COC(=O)C1CCN(c2ccc(C(F)(F)F)cn2)CC1)Nc1cccc(F)c1", "GFP response vs DMSO": 96.1},
      {"smiles": "COc1ccc(CCNc2nc(-c3sc(C)nc3C)cs2)cc1OC", "GFP response vs DMSO": 95.4},
      {"smiles": "O=C(Nc1c2c(nn1-c1ccccc1)CS(=O)C2)c1ccco1", "note": "(stereo not given)", "GFP response vs DMSO": 95},
      {"smiles": "Cc1ccsc1/C=N/Nc1ncc(Cl)cc1Cl", "GFP response vs DMSO": 85.8},
      {"smiles": "O=C(Nc1ccc(S(=O)(=O)N2CCOCC2)cc1)c1ccc([N+](=O)[O-])cc1Cl", "GFP response vs DMSO": 99.7},
      {"smiles": "Cc1ccc(-c2nc(NC(=O)c3nn(C)cc3[N+](=O)[O-])sc2C)cc1C", "GFP response vs DMSO": 102},
      {"smiles": "CC(C)c1nnc(SCC(=O)N2CCc3ccccc32)n1C", "GFP response vs DMSO": 101},
      {"smiles": "O=S(=O)(c1ccc(-c2ccccc2)cc1)N1CCOCC1", "GFP response vs DMSO": 94.8},
      {"smiles": "Cc1cc(O)c(C(=O)/C=C/c2cccc([N+](=O)[O-])c2)c(=O)o1", "GFP response vs DMSO": 95.8},
      {"smiles": "COc1ccccc1N=Nc1ccc(O)c2ncccc12", "GFP response vs DMSO": 101},
      {"smiles": "N=c1ccn(CC(=O)c2ccc(-c3ccccc3)cc2)cc1", "GFP response vs DMSO": 98.8}
    ]},
    {"test": "yeast TOR pathway reporter LAP4-GFP change – cell-based, cherry picks, flow cytometry, mother/daughter gates, confirmation (AID 2271);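 note: ratio of sample to DMSO plate mean so 100% equals DMSO level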", "conditions": "S. cerevisiae LAP4-GFP strain, 3 h, at 10 µM, stronger effect = higher value, 100 means same as DMSO control", "summary_of_the_method": "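Measured by: GFP by flow cytometry. Test system: GFP-fusion yeast strain. Input: yeast cells seeded at OD600 of 0.2. Timing: 30 °C, 3 h compound incubation, rotating. Buffer or medium: synthetic complete medium for yeast. Benchmarks: DMSO-only negative wells, rapamycin 400 ng/mL positive wells. Compound: 10 µM single dose.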", "values": [
      {"smiles": "COc1ccc(COC(=O)c2n[nH]c3ccccc23)cc1F", "GFP response relative to DMSO": "97.4% (inactive)"},
      {"smiles": "CCCc1cc(N2CCN(c3ccccn3)CC2)n2nc(C)c(-c3ccccc3)c2n1", "GFP response relative to DMSO": "142% (inactive)"},
      {"smiles": "O=C1c2ccccc2C2=Nc3ccccc3SC(c3cccc(F)c3)C12", "note": "(stereo not given)", "GFP response relative to DMSO": "106% (inactive)"},
      {"smiles": "CCOC(=O)COc1c(Cl)cc(/C=C2\\N=C(C)OC2=O)cc1OC", "GFP response relative to DMSO": "109% (inactive)"},
      {"smiles": "Cc1nn2c(N3CCN(C(=O)c4ccco4)CC3)cc(C(C)(C)C)nc2c1-c1ccccc1", "GFP response relative to DMSO": "92.8% (inactive)"},
      {"smiles": "Cc1ccc(S(=O)(=O)N(CC(=O)NCc2ccncc2)Cc2ccccc2F)cc1", "GFP response relative to DMSO": "99.2% (inactive)"},
      {"smiles": "Cc1ccc(N2C(=O)C3C4C=CC(CNC(=S)Nc5ccc(F)cc5)(O4)C3C2=O)cc1", "note": "(stereo not given)", "GFP response relative to DMSO": "102% (inactive)"},
      {"smiles": "COc1ccc(CC(=O)Oc2ccccc2C)cc1", "GFP response relative to DMSO": "100% (inactive)"},
      {"smiles": "Cc1cc(C=C2C(=O)c3ccccc3C2=O)c(C)n1-c1cccc(C(=O)O)c1", "GFP response relative to DMSO": "96.1% (inactive)"},
      {"smiles": "CC(C)c1ccc2c(c1)C1(NN=C(c3ccccc3)S1)C(=O)N2", "note": "(stereo not given)", "GFP response relative to DMSO": "96.2% (inactive)"},
      {"smiles": "O=C(N/N=C\\c1ccc(F)cc1)c1cc(OCC(F)(F)F)ccc1OCC(F)(F)F", "GFP response relative to DMSO": "100% (inactive)"},
      {"smiles": "Cc1cc(NCCCN2CCOCC2)n2ncc(-c3ccccc3)c2n1", "GFP response relative to DMSO": "96.2% (inactive)"},
      {"smiles": "COc1cc(NC(C)=O)ccc1NC(=O)c1cc2ccccc2o1", "GFP response relative to DMSO": "95% (inactive)"},
      {"smiles": "COc1ccc(CCN2C(=O)c3cccc4cccc(c34)C2=O)cc1OC", "GFP response relative to DMSO": "95.7% (inactive)"},
      {"smiles": "CN(O)/C=c1/ccc2c(n1)C(=O)C=CC=2", "GFP response relative to DMSO": "192% (active)"},
      {"smiles": "C/C(=N\\NC(=O)c1ccc(Cl)c(Cl)c1)c1cccc(NC(=O)C(C)C)c1", "GFP response relative to DMSO": "94.2% (inactive)"},
      {"smiles": "Cc1ccc(-c2ccc(/C=N/NC(N)=S)o2)cc1", "GFP response relative to DMSO": "112% (inactive)"},
      {"smiles": "CC(C)(C)c1ccc(C(=O)N/N=C/c2cccc(Cl)c2)cc1", "GFP response relative to DMSO": "100% (inactive)"},
      {"smiles": "Cc1ccc(S(=O)(=O)Nc2cc(Cl)c(O)c3ncccc23)cc1", "GFP response relative to DMSO": "122% (inactive)"},
      {"smiles": "CC1CCc2c(C(=O)NCc3cccnc3)csc2C1", "note": "(stereo not given)", "GFP response relative to DMSO": "111% (inactive)"},
      {"smiles": "CCNc1nc(-c2ccc(Cl)cc2)cs1", "GFP response relative to DMSO": "93.8% (inactive)"},
      {"smiles": "O=C(CSc1nc2ccsc2c(=O)n1CC1CCC(C(=O)O)CC1)c1ccc(F)cc1", "note": "(stereo not given)", "GFP response relative to DMSO": "89% (inactive)"},
      {"smiles": "CC(=O)Oc1ccc(N2C(=O)C3C4C=CC(CO)(O4)C3C2=O)cc1", "note": "(stereo not given)", "GFP response relative to DMSO": "120% (inactive)"},
      {"smiles": "Oc1c(C(Nc2cccc(C(F)(F)F)c2)c2ccncc2)ccc2cccnc12", "note": "(stereo not given)", "GFP response relative to DMSO": "135% (inactive)"},
      {"smiles": "COc1cc(C2CC(c3cccnc3)=NN2c2ccc(F)cc2)cc(OC)c1OC", "note": "(stereo not given)", "GFP response relative to DMSO": "95.3% (inactive)"},
      {"smiles": "COc1ccc(C(=O)C2CCCN(C(=O)c3cccs3)C2)cc1F", "note": "(stereo not given)", "GFP response relative to DMSO": "98.2% (inactive)"},
      {"smiles": "COC(=O)c1ccc(Cn2cc(/C=C\\[N+](=O)[O-])c3ccccc32)o1", "GFP response relative to DMSO": "122% (inactive)"},
      {"smiles": "CC(C)(C)NC(=O)CN(C(=O)CCC(=O)Nc1nccs1)c1ccc(F)cc1", "GFP response relative to DMSO": "98.2% (inactive)"},
      {"smiles": "COc1ccccc1CNC(=O)CS(=O)Cc1nc(-c2ccc(OC)c(OC)c2)oc1C", "note": "(stereo not given)", "GFP response relative to DMSO": "96.7% (inactive)"},
      {"smiles": "O=C(COC(=O)C1CCN(c2ccc(C(F)(F)F)cn2)CC1)Nc1cccc(F)c1", "GFP response relative to DMSO": "102% (inactive)"},
      {"smiles": "COc1ccc(CCNc2nc(-c3sc(C)nc3C)cs2)cc1OC", "GFP response relative to DMSO": "106% (inactive)"},
      {"smiles": "O=C(Nc1c2c(nn1-c1ccccc1)CS(=O)C2)c1ccco1", "note": "(stereo not given)", "GFP response relative to DMSO": "92.9% (inactive)"},
      {"smiles": "Cc1ccsc1/C=N/Nc1ncc(Cl)cc1Cl", "GFP response relative to DMSO": "177% (active)"},
      {"smiles": "O=C(Nc1ccc(S(=O)(=O)N2CCOCC2)cc1)c1ccc([N+](=O)[O-])cc1Cl", "GFP response relative to DMSO": "94.1% (inactive)"},
      {"smiles": "Cc1ccc(-c2nc(NC(=O)c3nn(C)cc3[N+](=O)[O-])sc2C)cc1C", "GFP response relative to DMSO": "95.3% (inactive)"},
      {"smiles": "CC(C)c1nnc(SCC(=O)N2CCc3ccccc32)n1C", "GFP response relative to DMSO": "96.2% (inactive)"},
      {"smiles": "O=S(=O)(c1ccc(-c2ccccc2)cc1)N1CCOCC1", "GFP response relative to DMSO": "97.7% (inactive)"},
      {"smiles": "Cc1cc(O)c(C(=O)/C=C/c2cccc([N+](=O)[O-])c2)c(=O)o1", "GFP response relative to DMSO": "149% (inactive)"},
      {"smiles": "COc1ccccc1N=Nc1ccc(O)c2ncccc12", "GFP response relative to DMSO": "235% (active)"},
      {"smiles": "N=c1ccn(CC(=O)c2ccc(-c3ccccc3)cc2)cc1", "GFP response relative to DMSO": "96.5% (inactive)"}
    ]}
  ]
}
